Laboratory results published in ChEMBL document CHEMBL5096187, “Efficient Synthesis and Bioevaluation of Novel Dual Tubulin/Histone Deacetylase 3 Inhibitors as Potential Anticancer Agents” (J Med Chem, 2021).
Calls of active or inactive are those of the source. The rule behind the calls is not given here.

Experiments:
[1] = Toxicity in C57BL/6 mouse allografted with mouse B16-F10 cells assessed as morphological abnormalities in kidney at 10 mg/kg, ip administered for 14 days by H and E staining based analysis; assay type: organism-based; conditions: in vivo, 336 h, time 14 day
Summary of the method: (§1)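 C57BL/6 mice with subcutaneous B16-F10 allografts, n = 8 per group, given i.p. injections once daily for 14 days. Single agents at 10 mg/kg; combination at 5 + 5 mg/kg. Vehicle: ethanol/polyoxyethylene castor oil/saline 1.25:1.25:7.5. Liver and kidney fixed in 4% paraformaldehyde, paraffin-embedded, H&E stained and examined by microscopy.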

A549 = assay: Antiproliferative activity against human A549 cells assessed as inhibition of cell viability measured for 48 hrs by microplate reader based CCK-8 assay; assay type: functional; conditions: A549, 48 h
B16-F10 [2] = assay: Upregulation of AC-H3 in mouse B16-F10 cells incubated for 12 hrs by Western blot analysis; assay type: functional, cell-based; conditions: dose 20-200 nM, DDE = dose-dependent effect
Summary of the method: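 B16-F10 cells (5 × 10⁵/well) treated 12 h with DMSO or compound, lysed in RIPA buffer. 30 μg protein separated by SDS-PAGE and blotted onto PVDF. Blocked 5% BSA 2 h, primary antibody overnight at 4 °C, secondary 1.5 h. Ac-H3 probed, with histone H3 and GAPDH as loading controls; band density quantified; three independent experiments.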

[3] = Cardiotoxicity in C57BL/6 mouse ssessed as shortening of QTc level in presence of (2-phenylthiazol-4-yl)(3,4,5-trimethoxyphenyl)methanone by ECG analysis; assay type: toxicity
Summary of the method: (§2)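 Mice aged 6–8 weeks dosed by intragastric gavage once daily for 14 days; ECG and heart rate recorded on a PowerLab system.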

B16-F10 [4] = assay: Induction of apoptosis in mouse B16-F10 cells assessed as necrotic cells at 100 nM incubated for 48 hrs by Annexin V-FITC/PI analysis (reference value: 0.012 %); assay type: functional
B16-F10 [5] = assay: Induction of apoptosis in mouse B16-F10 cells assessed as late apoptotic cells at 100 nM incubated for 48 hrs by Annexin V-FITC/PI analysis (reference value: 0.00 %); assay type: functional
B16-F10 [6] = assay: Induction of apoptosis in mouse B16-F10 cells assessed as viable cells at 100 nM incubated for 48 hrs by Annexin V-FITC/PI analysis (reference value: 98.3 %); assay type: functional; conditions: read-out: Activity
[7] = In vivo inhibition of HDAC in tumor of mouse B16-F10 cells xenografted in C57BL/6 mouse assessed as increase in acetylated histone-H3 expression by […] immunohistochemistry method; assay type: functional; design: scale not given: the % may be the effect or the level left
Summary of the method: (§3)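 Tumors from the 14-day i.p. B16-F10 study were formalin-fixed and paraffin-embedded. Sections were deparaffinized, treated with 3% H2O2, and antigen-retrieved at pH 9 and 80 °C overnight. Blocked with milk, incubated with anti-Ac-H3 at 4 °C overnight, then IgG secondary and hematoxylin counterstain. Ac-H3-positive ratio quantified from images.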

[8] = Toxicity in C57BL/6 mouse allografted with mouse B16-F10 cells assessed as body weight loss at 10 mg/kg, ip administered for 14 days; conditions: in vivo, 336 h
B16-F10 [9] = assay: cells; conditions: Mus musculus, B16-F10, 48 h
B16-F10 [10] = assay: Antitumor activity against mouse B16-F10 cells allografted in C57BL/6 mouse assessed as tumor growth inhibition at 10 mg/kg, ip administered for 14 days; assay type: functional; conditions: B16-F10, 336 h, time 14 day, read-out: TGI
Summary of the method: (§4)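 C57BL/6 mice were inoculated subcutaneously with 3×10⁵ B16-F10 cells in PBS and randomized (n = 8). Drugs in ethanol/polyoxyethylene castor oil/saline (1.25:1.25:7.5) or vehicle alone were given i.p. once daily for 14 days. Mice were sacrificed at day 14 and tumors weighed; TGI(%) = [1 − Wt/Wv] × 100 using mean tumor weights.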

B16-F10 [11] = assay: Induction of apoptosis in mouse B16-F10 cells assessed as early apoptotic cells at 100 nM incubated for 48 hrs by Annexin V-FITC/PI analysis (reference value: 1.68 %); assay type: functional
B16-F10 [12] = assay: Antitumor activity against mouse B16-F10 cells allografted in C57BL/6 mouse assessed as tumor growth inhibition at 10 mg/kg, ip administered for 14 days in presence of (2-phenylthiazol-4-yl)(3,4,5-trimethoxyphenyl)methanone; assay type: functional; conditions: B16-F10, 336 h, time 14 day, read-out: TGI; summary of the method: as §4
[13] = In vivo inhibition of HDAC in tumor of mouse B16-F10 cells xenografted in C57BL/6 mouse assessed as increase in acetylated histone-H3 expression in presence of (2-phenylthiazol-4-yl)(3,4,5-trimethoxyphenyl)methanone by […] immunohistochemistry method; assay type: functional; design: scale not given: the % may be the effect or the level left; summary of the method: as §3
B16-F10 [14] = assay: Antiproliferative activity against mouse B16-F10 cells assessed as inhibition of cell viability measured for 48 hrs by microplate reader based MTT assay; assay type: functional; conditions: B16-F10, 48 h
Summary of the method: (§5)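 Cells grown in RPMI-1640 with 10% FBS and seeded at 5000 cells/well. After overnight attachment, compound was added in medium with 0.1% DMSO for 48 h at 37 °C. Read-out was MTT for HCT-116, B16-F10 and A549, and CCK-8 for Jurkat (0.5 mg/mL, 4 h), with absorbance at 570 nm. IC50 from nonlinear regression; at least three independent experiments.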

[15] = Antiproliferative activity against human YCC3/7 cells assessed as inhibition of cell viability; assay type: functional, cell-based
[16] = Antiproliferative activity against human YCC-11 cells assessed as inhibition of cell viability; assay type: functional, cell-based
B16-F10 [17] = assay: Induction of cell cycle arrest in mouse B16-F10 cells assessed as accumulation of cells in G2/M phase at 100 nM measured after 48 hrs by PI/RNaseA staining based flow cytometry analysis (Rvb= 5.76%); assay type: functional
Jurkat = assay: Antiproliferative activity against human Jurkat cells assessed as inhibition of cell viability measured for 48 hrs by microplate reader based CCK-8 assay; assay type: functional
[18] = Toxicity in C57BL/6 mouse allografted with mouse B16-F10 cells assessed as morphological abnormalities in kidney at 5 mg/kg, ip administered for 14 days in presence of (2-phenylthiazol-4-yl)(3,4,5-trimethoxyphenyl)methanone by H and E staining based analysis; assay type: organism-based; conditions: in vivo, 336 h, time 14 day; summary of the method: as §1
[19] = Cardiotoxicity in C57BL/6 mouse ssessed as shortening of QTc level by ECG analysis; assay type: toxicity; summary of the method: as §2
HCT-116 = assay: Antiproliferative activity against human HCT-116 cells assessed as inhibition of cell viability measured for 48 hrs by microplate reader based MTT assay; assay type: functional; conditions: HCT-116, 48 h; summary of the method: as §5
B16-F10 [20] = assay: Antitumor activity against mouse B16-F10 cells allografted in C57BL/6 mouse assessed as reduction in tumor weight at 10 mg/kg, ip administered for 14 days in presence of (2-phenylthiazol-4-yl)(3,4,5-trimethoxyphenyl)methanone; assay type: functional, organism-based; conditions: time 14.0 day; summary of the method: as §4
Tubulin = Tubulin (Sus scrofa, UniProt P02554+P02550); assay: Inhibition of pig brain tubulin polymerization by spectrometric method
Summary of the method: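 Phosphocellulose-purified pig brain tubulin mixed with graded compound concentrations in PEM buffer (100 mM PIPES, 1 mM MgCl2, 1 mM EGTA) plus 1 mM GTP and 5% glycerol. Absorbance at 340 nm and 37 °C; plateau absorbance used to calculate IC50.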

[21] = In vivo inhibition of HDAC in tumor of mouse B16-F10 cells xenografted in C57BL/6 mouse assessed as increase in acetylated histone-H3 expression in presence of Entinostat by […] immunohistochemistry method; assay type: functional; design: scale not given: the % may be the effect or the level left; summary of the method: as §3
Tubulin (Sus scrofa) = Tubulin (Sus scrofa) (UniProt P02554+P02550); assay: Inhibition of pig brain tubulin polymerization at 10 uM measured after 20 mins by spectrometric method relative to control
Summary of the method: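 Pig brain tubulin was purified by three assembly/disassembly cycles and then phosphocellulose chromatography. Compound at 10 μM in PEM buffer with 1 mM GTP and 5% glycerol at 37 °C. Polymerization followed at 340 nm; inhibition taken at 20 min versus vehicle control.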

B16-F10 [22] = assay: Inhibition of cell migration in mouse B16-F10 cells assessed as reduction in wound area ratio measured at 100 nM incubated for 24 hrs by wound healing assay; assay type: functional; design: scale not given: the % may be the effect or the level left
Summary of the method: (§6)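 Confluent B16-F10 monolayers, seeded overnight, were scratched with a pipette tip and washed to remove debris. Cells were then treated, and phase-contrast images were taken at 0 and 24 h. Migration distance or wound area measured manually against DMSO control; n = 3.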

[23] = Toxicity in C57BL/6 mouse allografted with mouse B16-F10 cells assessed as morphological abnormalities in kidney at 5 mg/kg, ip administered for 14 days in presence of Entinostat by H and E staining based analysis; assay type: organism-based; conditions: in vivo, 336 h, time 14 day; summary of the method: as §1
B16-F10 [24] = assay: Antitumor activity against mouse B16-F10 cells allografted in C57BL/6 mouse assessed as reduction in tumor weight at 10 mg/kg, ip administered for 14 days in presence of Entinostat; assay type: functional, organism-based; conditions: time 14.0 day; summary of the method: as §4
B16-F10 [25] = assay: Inhibition of cell migration in mouse B16-F10 cells assessed as reduction in wound area measured at 100 nM incubated for 24 hrs by wound healing assay; assay type: functional; design: scale not given: the % may be the effect or the level left; summary of the method: as §6
[26] = Cardiotoxicity in C57BL/6 mouse ssessed as shortening of QTc level in presence of Entinostat by ECG analysis; assay type: toxicity; summary of the method: as §2
B16-F10 [27] = assay: Antiproliferative activity against mouse B16-F10 cells assessed as inhibition of cell viability measured for 48 hrs in presence of Entinostat by microplate reader based MTT assay; assay type: functional; conditions: B16-F10, 48 h; summary of the method: as §5
B16-F10 [28] = assay: Antitumor activity against mouse B16-F10 cells allografted in C57BL/6 mouse assessed as tumor growth inhibition at 10 mg/kg, ip administered for 14 days in presence of Entinostat; assay type: functional; conditions: B16-F10, 336 h, time 14 day, read-out: TGI; summary of the method: as §4

Chain of Tubulin (Sus scrofa) (P02550 whole entry, looked up): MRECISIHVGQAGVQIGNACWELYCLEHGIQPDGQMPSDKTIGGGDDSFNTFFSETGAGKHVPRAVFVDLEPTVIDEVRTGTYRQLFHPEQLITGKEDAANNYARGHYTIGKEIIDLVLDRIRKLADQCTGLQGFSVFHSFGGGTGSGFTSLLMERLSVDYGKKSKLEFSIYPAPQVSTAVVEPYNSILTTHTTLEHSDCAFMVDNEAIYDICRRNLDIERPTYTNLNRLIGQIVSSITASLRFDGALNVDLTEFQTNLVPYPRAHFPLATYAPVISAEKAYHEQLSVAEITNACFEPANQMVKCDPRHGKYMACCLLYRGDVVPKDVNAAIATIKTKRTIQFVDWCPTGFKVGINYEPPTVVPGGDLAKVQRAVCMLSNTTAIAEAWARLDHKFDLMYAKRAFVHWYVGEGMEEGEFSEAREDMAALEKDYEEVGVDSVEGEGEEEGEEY
Chain of Tubulin (Sus scrofa) (P02554 whole entry, looked up): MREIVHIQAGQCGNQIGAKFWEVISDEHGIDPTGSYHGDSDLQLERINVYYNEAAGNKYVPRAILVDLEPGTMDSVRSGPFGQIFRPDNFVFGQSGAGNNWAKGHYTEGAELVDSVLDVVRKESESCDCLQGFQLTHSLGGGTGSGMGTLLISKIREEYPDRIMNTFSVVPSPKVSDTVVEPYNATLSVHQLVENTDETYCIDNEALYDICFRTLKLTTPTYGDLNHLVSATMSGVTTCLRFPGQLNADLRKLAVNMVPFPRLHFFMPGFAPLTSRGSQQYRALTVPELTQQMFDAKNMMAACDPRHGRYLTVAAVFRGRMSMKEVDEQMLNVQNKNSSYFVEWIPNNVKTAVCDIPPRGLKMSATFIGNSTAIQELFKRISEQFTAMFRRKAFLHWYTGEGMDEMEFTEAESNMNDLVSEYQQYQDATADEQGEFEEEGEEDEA

Row | IC50 (A549) [µM] | IC50 (B16-F10 [14]) [µM] | IC50 (Jurkat) [µM] | IC50 (HCT-116) [µM] | SMILES | Activity [1] | Activity (B16-F10 [4]) [%] | Activity (B16-F10 [5]) [%] | viability at 0.1 µM (B16-F10 [6]) [%] | Activity [8] | inhibition in vivo at 10 mg/kg (B16-F10 [10]) [%] | Activity (B16-F10 [11]) [%] | IC50 [15] [µM] | IC50 [16] [µM] | Activity (B16-F10 [17]) [%] | Activity [19] | also measured
1 | 1.71 | 2.26 | 0.69 | 1.72 | Nc1ccccc1NC(=O)c1ccc(CNC(=O)OCc2cccnc2)cc1 [ENTINOSTAT] | Non-Toxic | 1.37 | 22.4 | 59.9 | Non-Toxic | 47 | 16.3 | 12.9 | 5.56 | 42.17 | Toxic | Activity (B16-F10 [2]): Dde; Activity [3]: Non-Toxic; Activity [7]: 27.9%; IC50 (B16-F10 [9]): 1.15 µM; inhibition in vivo at 10 mg/kg (B16-F10 [12]): 53%; Activity [13]: 16.3%; Activity [18]: Non-Toxic; Activity (B16-F10 [20]): Active
2 | 0.19 | 0.98 | 0.03 | 0.07 | COc1cc(C(=O)c2csc(-c3ccccc3)n2)cc(OC)c1OC | Non-Toxic | 0.75 | 0.49 | 60.7 | Non-Toxic | 25 | 29.1 | 1.94 | 1.69 | 76.58 | Toxic | IC50 (Tubulin): 7.9 µM; Activity [21]: 16.3%; inhibition (Tubulin (Sus scrofa)): 78%; Activity (B16-F10 [22]): 16.24%; Activity [23]: Non-Toxic; Activity (B16-F10 [24]): Active; Activity (B16-F10 [25]): 16.2%; Activity [26]: Non-Toxic; IC50 (B16-F10 [27]): 1.15 µM; inhibition in vivo at 10 mg/kg (B16-F10 [28]): 53%
